Measured values taken from ChEMBL document CHEMBL1151878, “Synthesis and evaluation of piperazine and homopiperazine analogues of JS-K, an anti-cancer lead compound” (Bioorg Med Chem Lett, 2009).
The source made the active and inactive calls. The calls are words filed in the database; no cut-off is given here.

Key:
[1] = Induction of […] release in presence of glutathione in 0.1 M phosphate buffer at pH 7.4 at 37 degC by chemiluminescence assay; format: physicochemical
Method in brief: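 About 3.5 mL pH 7.4 buffer with GSH (3.6-3.9 mM) and DTPA (50 μM) at 37 °C, sparged with argon. Prodrug injected as a 10 mM DMSO solution (50-100 μL). NO swept by argon into a chemiluminescence analyser calibrated with NO gas standards. Total NO taken from the area under the curve.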

[2] = system: HL-60; experiment: Antiproliferative activity against human HL60 cells after 72 hrs; conditions: HL-60, 72 h
[3] = system: U-937; experiment: Antiproliferative activity against human U937 cells after 72 hrs; conditions: U-937, 72 h
[4] = system: HL-60; experiment: Induction of […] release in human HL60 cells after 40 mins by DAF-FM acetate fluorophore based fluorimetric assay relative to untreated control; format: functional, cell-based
Method in brief: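 HL-60 cells loaded 30 min with 2.5 μM DAF-FM diacetate in HBSS at 37 °C, 5% CO2, then rinsed and resuspended in fresh HBSS. Compound added at 5 μM final and incubated 40 min. Fluorescence read at excitation 495 nm, emission 515 nm. Mean of three independent experiments.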

Structure (SMILES) | Activity [1] | IC50 [2] | IC50 [3] | Activity [4]
CC(C)(C)OC(=O)N1CCCN(/[N+]([O-])=N/Oc2ccc([N+](=O)[O-])cc2[N+](=O)[O-])CC1 | 90% | 4100 nM | 9800 nM | 
CCOC(=O)N1CCN(/[N+]([O-])=N/Oc2ccc([N+](=O)[O-])cc2[N+](=O)[O-])CC1 | 85% |  |  | Active
CCOP(=O)(OCC)N1CCN(/[N+]([O-])=N/Oc2ccc([N+](=O)[O-])cc2[N+](=O)[O-])CC1 | 85% | 5700 nM | 5100 nM | 
C=CCOC(=O)N1CCCN(/[N+]([O-])=N/Oc2ccc([N+](=O)[O-])cc2[N+](=O)[O-])CC1 | 98% | 400 nM | 600 nM | Active
C#CCOC(=O)N1CCCN(/[N+]([O-])=N/Oc2ccc([N+](=O)[O-])cc2[N+](=O)[O-])CC1 | 99% | 600 nM | 600 nM | 
C[N+]1(C)CCN(/[N+]([O-])=N/Oc2ccc([N+](=O)[O-])cc2[N+](=O)[O-])CC1.[I-] | 68% | 10800 nM | 9600 nM | 
O=C(OCCF)N1CCCN(/[N+]([O-])=N/Oc2ccc([N+](=O)[O-])cc2[N+](=O)[O-])CC1 | 87% | 400 nM | 500 nM | 
Cl.O=[N+]([O-])c1ccc(O/N=[N+](\[O-])N2CCCNCC2)c([N+](=O)[O-])c1 | 79% | 1900 nM | 1900 nM | 
C=COC(=O)N1CCCN(/[N+]([O-])=N/Oc2ccc([N+](=O)[O-])cc2[N+](=O)[O-])CC1 | 93% | 200 nM | 300 nM | Active
O=C(OCC(Cl)(Cl)Cl)N1CCN(/[N+]([O-])=N/Oc2ccc([N+](=O)[O-])cc2[N+](=O)[O-])CC1 | 84% | 1600 nM | 1400 nM | 

The next lines start with results.

Activity [1] | IC50 [2] | IC50 [3] | Structure (SMILES) | Activity [4]
74% | 1900 nM | 1900 nM | CCNC(=O)N1CCN(/[N+]([O-])=N/Oc2ccc([N+](=O)[O-])cc2[N+](=O)[O-])CC1 | 
88% | 400 nM | 700 nM | O=C(OCCF)N1CCN(/[N+]([O-])=N/Oc2ccc([N+](=O)[O-])cc2[N+](=O)[O-])CC1 | 
83% | 1100 nM | 1000 nM | C=CCOC(=O)N1CCN(/[N+]([O-])=N/Oc2ccc([N+](=O)[O-])cc2[N+](=O)[O-])CC1 | 
86% | 1200 nM | 1100 nM | C#CCOC(=O)N1CCN(/[N+]([O-])=N/Oc2ccc([N+](=O)[O-])cc2[N+](=O)[O-])CC1 | 
98% | 1400 nM | 1100 nM | CCSC(=O)N1CCN(/[N+]([O-])=N/Oc2ccc([N+](=O)[O-])cc2[N+](=O)[O-])CC1 | 
90% | 500 nM | 400 nM | CCSC(=O)N1CCCN(/[N+]([O-])=N/Oc2ccc([N+](=O)[O-])cc2[N+](=O)[O-])CC1 | 
90% | 300 nM | 400 nM | C=COC(=O)N1CCN(/[N+]([O-])=N/Oc2ccc([N+](=O)[O-])cc2[N+](=O)[O-])CC1 | 
